The source made the active and inactive calls. The rule behind the calls is not given here.
Experiments:
[1] = Half life in Beagle dog at 3 mg/kg, po measured up to 24 hrs by LC-MS/MS analysis; format: ADME, organism-based, Canis lupus familiaris; conditions: in vivo
Summary of the method: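 Male Beagle dogs dosed orally at 3 mg/kg in 90% PEG400 + 10% Cremophor.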

[2] = Half life in Sprague-Dawley rat at 10 mg/kg, po measured up to 24 hrs by LC-MS/MS analysis; format: ADME, organism-based; conditions: in vivo
Summary of the method: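 Male SD rats given a single oral dose of 10 mg/kg in 5% DMSO + 10% Solutol + 85% saline.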

[3] = target: T1, Androgen receptor (Homo sapiens) (UniProt P10275); experiment: Induction of androgen receptor degradation in human VCaP cells at 0.1 uM after 24 hrs by Western blotting analysis relative to control; format: cell-based
T1 sequence (whole entry): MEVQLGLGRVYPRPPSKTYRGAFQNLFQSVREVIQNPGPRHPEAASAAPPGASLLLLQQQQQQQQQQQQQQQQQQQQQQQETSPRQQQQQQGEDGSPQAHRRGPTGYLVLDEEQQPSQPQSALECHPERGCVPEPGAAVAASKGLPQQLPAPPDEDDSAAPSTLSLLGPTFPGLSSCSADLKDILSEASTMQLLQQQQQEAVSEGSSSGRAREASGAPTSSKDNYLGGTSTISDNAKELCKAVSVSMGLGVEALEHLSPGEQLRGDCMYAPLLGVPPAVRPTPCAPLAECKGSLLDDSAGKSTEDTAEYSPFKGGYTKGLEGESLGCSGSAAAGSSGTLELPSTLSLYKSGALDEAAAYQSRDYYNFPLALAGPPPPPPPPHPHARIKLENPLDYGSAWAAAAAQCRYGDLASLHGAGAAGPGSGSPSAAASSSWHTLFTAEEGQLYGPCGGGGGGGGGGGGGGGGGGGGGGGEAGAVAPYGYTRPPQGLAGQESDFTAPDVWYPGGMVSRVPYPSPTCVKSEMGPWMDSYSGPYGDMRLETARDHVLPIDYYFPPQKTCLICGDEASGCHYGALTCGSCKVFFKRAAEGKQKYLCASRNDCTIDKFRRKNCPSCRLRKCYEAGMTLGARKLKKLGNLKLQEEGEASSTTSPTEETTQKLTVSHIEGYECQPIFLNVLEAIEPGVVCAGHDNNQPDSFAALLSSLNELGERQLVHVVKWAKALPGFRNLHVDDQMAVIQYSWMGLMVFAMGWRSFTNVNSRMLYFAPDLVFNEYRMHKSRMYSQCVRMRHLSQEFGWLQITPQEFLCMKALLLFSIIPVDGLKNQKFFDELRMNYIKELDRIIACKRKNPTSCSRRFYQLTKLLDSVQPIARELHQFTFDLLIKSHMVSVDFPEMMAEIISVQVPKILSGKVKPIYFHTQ
Summary of the method: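 VCaP cells treated for 24 h at 10, 100 or 1000 nM. AR protein measured by Western blotting.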

[4] = system: LNCaP; experiment: Growth inhibition in human LNCaP cells incubated for 4 days by WST-8 assay relative to control; format: functional; conditions: time 4 day
Summary of the method: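 LNCaP cells grown in RPMI 1640 with 10% FBS, treated for 4 days. Viability read by WST-8 assay.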

[5] = Plasma protein binding in dog at 1 uM after 5 hrs by equilibrium dialysis based LC-MS/MS analysis; format: ADME, cell-free, Canis lupus familiaris
Summary of the method: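 Equilibrium dialysis of pooled plasma of each species spiked at 1 μM against 0.1 M sodium phosphate, pH 7.4. 5 h at 37 °C with shaking at 60 rpm. Both sides matrix-matched, ACN/IS quench, LC/MS. % bound = 100 − (buffer/plasma peak-area ratio × 100); recovery also calculated. Warfarin as reference.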

[6] = system: Mus musculus; experiment: In vivo induction of androgen receptor degradation in human VCaP cells xenografted in CB17 SCID mouse assessed as reduction in KLK3 mRNA level at 12.5 mg/kg, po measured after 6 to 24 hrs by qRT-PCR analysis; format: functional, organism-based; conditions: time 6-24 hrs
[7] = AUC(0 to t) in Sprague-Dawley rat at 1 mg/kg, iv measured upto 24 hrs by LC-MS/MS analysis; format: ADME, organism-based; parameters: time < 24 hrs, dose 1 mg/kg, route iv; conditions: in vivo
Summary of the method: (§1)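 Male ICR mice (2 mg/kg), male SD rats (1 mg/kg) or male Beagle dogs (1 mg/kg) given a single intravenous dose in 10% PEG400 + 90% PBS adjusted to pH 8.0 with NaOH.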

[8] = Volume of distribution at steady state in ICR mouse at 2 mg/kg, iv measured upto 24 hrs by LC-MS/MS analysis; format: ADME, organism-based; conditions: in vivo
Summary of the method: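 Male ICR mice. IV 2 mg/kg and PO 5 mg/kg, both in 10% PEG400 + 90% PBS adjusted to pH 8.0. Plasma sampled to 24 h; F from IV and PO exposure.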

[9] = AUC(0 to t) in Beagle dog at 1 mg/kg, iv measured upto 24 hrs by LC-MS/MS analysis; format: ADME, organism-based, Canis lupus familiaris; parameters: time < 24 hrs, dose 1 mg/kg, route iv; conditions: in vivo; summary of the method: as §1
[10] = Drug concentration in CB17 SCID mouse tumor xenografted with human VCaP cells at 12.5 mg/kg, po measured after 24 hrs by LC-MS/MS analysis; format: ADME, organism-based, Neoplasm; conditions: read-out: Ct
Summary of the method: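 SCID mice bearing one VCaP tumour each given a single oral 12.5 mg/kg dose in 100% PEG200. Plasma and tumour tissue collected at 6 and 24 h, 3 mice per time point. Values are mean ± SD.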

[11] = system: VCaP; experiment: Antitumor activity against human VCaP cells xenografted in CB17 SCID mouse assessed as tumor growth inhibition at 7.5 mg/kg, po administered for 21 days; format: functional; conditions: 504 h, time 21 day, read-out: TGI
Summary of the method: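 SCID mice bearing VCaP xenografts dosed by oral gavage once daily for 21 days at 3.75, 7.5, 12.5 or 25 mg/kg. Tumour growth inhibition calculated against vehicle-treated mice at the end of treatment; body weight monitored.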

[12] = system: Mus musculus; experiment: In vivo induction of androgen receptor degradation in human VCaP cells xenografted in CB17 SCID mouse assessed as reduction in TMPRSS2 mRNA level at 12.5 mg/kg, po measured after 6 to 24 hrs by qRT-PCR analysis; format: functional, organism-based; conditions: time 6-24 hrs
[13] = Metabolic stability in rat hepatocytes assessed as half life at 1 uM measured upto 120 mins in presence of NADPH by LC-MS/MS analysis; format: ADME, cell-based, Hepatocyte; conditions: 2 h
[14] = system: LNCaP; experiment: Downregulation of KLK3 gene expression in human LNCaP cells incubated for 24 hrs by qRT-PCR analysis; format: functional, cell-based; conditions: dose 0.03-30 nM
Summary of the method: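 LNCaP cells (RPMI 1640) or VCaP cells (DMEM Glutamax), both with 10% FBS, treated for 24 h. KLK3 mRNA measured by qRT-PCR and calculated by the comparative CT method against GAPDH and vehicle.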

[15] = Half life in ICR mouse at 2 mg/kg, iv measured upto 24 hrs by LC-MS/MS analysis; format: ADME, organism-based; conditions: in vivo; summary of the method: as §1
[16] = Metabolic stability in dog plasma assessed as half life at 1 uM measured upto 120 mins by LC-MS/MS analysis; format: ADME, cell-free, Canis lupus familiaris; conditions: 2 h
Summary of the method: (§2)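 Compound at 1 μM final in pre-warmed plasma of each species, 37 °C for up to 2 h. ACN/IS quench at 0, 5, 15, 30, 60 and 120 min; LC/MS. Procaine as reference (benfluorex for rat). t1/2 = 0.693/slope of ln(fraction remaining) versus time.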

[17] = Metabolic stability in monkey plasma assessed as half life at 1 uM measured upto 120 mins by LC-MS/MS analysis; format: ADME, cell-free, Macaca mulatta; conditions: rhesus monkey, 2 h; summary of the method: as §2

C[C@H]1CC2(CCN(c3ccc(C(=O)N4CCN(C5CN(c6ccc7c(c6)C(=O)N(C6CCC(=O)NC6=O)C7=O)C5)CC4)cc3)CC2)CN1c1ccc(C#N)c(Cl)c1 (some centres not stated)
t1/2 [1]: 3.4 h
t1/2 [2]: 3.9 h
Activity [3]: > 95%
Imax [4]: 100%
PPB [5]: 99.3%
Activity [6]: Active
AUCt [7]: 1560 ng·h/mL
Vdss [8]: 1.3 L/kg
AUCt [9]: 3240 ng·h/mL
concentration at 24 h [10]: 183 ng/mL
inhibition in vivo at 7.5 mg/kg [11]: 71%
Activity [12]: Active
t1/2 [13]: > 2 h
Activity [14]: Dose-Dependent Effect
t1/2 [15]: 5 h
t1/2 [16]: > 2 h
t1/2 [17]: > 2 h

— ChEMBL document CHEMBL5331127, “Discovery of ARD-2051 as a Potent and Orally Efficacious Proteolysis Targeting Chimera (PROTAC) Degrader of Androgen Receptor for the Treatment of Advanced Prostate Cancer” (J Med Chem, 2023)
